According to ChEMBL document CHEMBL1127608, “Non-peptide fibrinogen receptor antagonists. 2. Optimization of a tyrosine template as a mimic for Arg-Gly-Asp” (J Med Chem, 1994):
pIC50: −log10 of the molar value. Peptide text beside a SMILES is read from it.

Tests used:
[1] = biological target: T1, Integrin alpha-IIb/beta-3 (Homo sapiens, UniProt P05106+P08514); experiment: Inhibition of platelet aggregation as the concentration necessary to inhibit the change in light.; format: functional
How it was run: (§1)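 Human gel-filtered platelets at 2 × 10^8/mL were mixed with 0.1 mg/mL human fibrinogen, 1 mM CaCl2 and compound, then aggregated with 10 µM ADP. Light transmittance was compared between control and treated samples.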
Target sequence in this assay (P05106 27-788 limits assumed): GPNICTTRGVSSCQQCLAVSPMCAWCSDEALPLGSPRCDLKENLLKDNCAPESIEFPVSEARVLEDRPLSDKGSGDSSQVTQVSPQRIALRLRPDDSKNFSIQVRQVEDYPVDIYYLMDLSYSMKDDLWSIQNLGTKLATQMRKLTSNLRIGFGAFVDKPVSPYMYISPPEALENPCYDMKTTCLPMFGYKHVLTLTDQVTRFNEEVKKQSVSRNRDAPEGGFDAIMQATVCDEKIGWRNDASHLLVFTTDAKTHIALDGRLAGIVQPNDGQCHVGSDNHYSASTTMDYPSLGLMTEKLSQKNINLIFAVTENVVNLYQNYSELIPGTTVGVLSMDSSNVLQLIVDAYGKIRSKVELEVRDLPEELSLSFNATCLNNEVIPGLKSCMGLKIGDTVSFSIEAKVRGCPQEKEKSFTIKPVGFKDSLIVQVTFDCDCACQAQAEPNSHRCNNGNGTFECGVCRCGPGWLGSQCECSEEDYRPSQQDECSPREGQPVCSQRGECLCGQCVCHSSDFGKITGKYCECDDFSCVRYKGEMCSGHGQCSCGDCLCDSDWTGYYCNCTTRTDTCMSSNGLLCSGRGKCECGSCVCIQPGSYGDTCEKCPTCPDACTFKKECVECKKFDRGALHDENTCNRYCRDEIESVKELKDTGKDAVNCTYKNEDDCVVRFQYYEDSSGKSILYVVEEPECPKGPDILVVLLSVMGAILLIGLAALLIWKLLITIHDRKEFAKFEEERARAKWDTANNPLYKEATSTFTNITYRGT
Target sequence in this assay (P08514 32-887 limits assumed): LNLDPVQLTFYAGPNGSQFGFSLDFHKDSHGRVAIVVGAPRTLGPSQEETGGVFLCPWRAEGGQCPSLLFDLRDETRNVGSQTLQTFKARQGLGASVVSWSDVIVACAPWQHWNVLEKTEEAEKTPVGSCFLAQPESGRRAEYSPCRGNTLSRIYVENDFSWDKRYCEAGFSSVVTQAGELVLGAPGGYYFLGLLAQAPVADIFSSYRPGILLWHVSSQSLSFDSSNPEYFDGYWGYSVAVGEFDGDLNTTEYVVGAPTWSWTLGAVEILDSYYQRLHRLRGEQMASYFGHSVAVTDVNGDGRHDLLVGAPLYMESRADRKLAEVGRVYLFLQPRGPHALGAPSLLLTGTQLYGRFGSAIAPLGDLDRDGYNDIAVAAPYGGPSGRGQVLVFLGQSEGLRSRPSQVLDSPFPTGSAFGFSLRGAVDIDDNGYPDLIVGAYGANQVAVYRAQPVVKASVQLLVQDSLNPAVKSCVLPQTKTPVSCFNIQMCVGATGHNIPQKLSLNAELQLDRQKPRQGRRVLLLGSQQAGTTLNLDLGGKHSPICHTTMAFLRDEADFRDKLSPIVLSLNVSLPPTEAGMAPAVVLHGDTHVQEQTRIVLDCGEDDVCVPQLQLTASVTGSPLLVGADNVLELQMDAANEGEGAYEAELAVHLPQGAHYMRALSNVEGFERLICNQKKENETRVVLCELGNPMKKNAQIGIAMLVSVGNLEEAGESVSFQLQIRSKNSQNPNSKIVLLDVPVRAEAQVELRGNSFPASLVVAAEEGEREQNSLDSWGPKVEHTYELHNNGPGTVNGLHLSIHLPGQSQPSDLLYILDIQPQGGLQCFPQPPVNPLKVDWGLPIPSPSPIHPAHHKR
Target sequence in this assay (P08514 891-1039 limits assumed): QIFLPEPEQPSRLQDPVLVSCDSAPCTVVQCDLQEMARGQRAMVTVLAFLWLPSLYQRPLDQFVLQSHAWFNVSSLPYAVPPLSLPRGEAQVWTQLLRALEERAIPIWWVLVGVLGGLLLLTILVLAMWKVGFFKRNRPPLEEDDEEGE

[2] = biological target: T2, Integrin alpha-V/beta-3 (Homo sapiens, UniProt P05106+P06756); experiment: Inhibition of human umbilical vein endothelial cell adhesion to fibrinogen; format: functional, cell-based
T2 sequence (P05106 27-788 limits assumed): as the sequence (P05106 27-788 limits assumed) above
T2 sequence (P06756 31-889 limits assumed): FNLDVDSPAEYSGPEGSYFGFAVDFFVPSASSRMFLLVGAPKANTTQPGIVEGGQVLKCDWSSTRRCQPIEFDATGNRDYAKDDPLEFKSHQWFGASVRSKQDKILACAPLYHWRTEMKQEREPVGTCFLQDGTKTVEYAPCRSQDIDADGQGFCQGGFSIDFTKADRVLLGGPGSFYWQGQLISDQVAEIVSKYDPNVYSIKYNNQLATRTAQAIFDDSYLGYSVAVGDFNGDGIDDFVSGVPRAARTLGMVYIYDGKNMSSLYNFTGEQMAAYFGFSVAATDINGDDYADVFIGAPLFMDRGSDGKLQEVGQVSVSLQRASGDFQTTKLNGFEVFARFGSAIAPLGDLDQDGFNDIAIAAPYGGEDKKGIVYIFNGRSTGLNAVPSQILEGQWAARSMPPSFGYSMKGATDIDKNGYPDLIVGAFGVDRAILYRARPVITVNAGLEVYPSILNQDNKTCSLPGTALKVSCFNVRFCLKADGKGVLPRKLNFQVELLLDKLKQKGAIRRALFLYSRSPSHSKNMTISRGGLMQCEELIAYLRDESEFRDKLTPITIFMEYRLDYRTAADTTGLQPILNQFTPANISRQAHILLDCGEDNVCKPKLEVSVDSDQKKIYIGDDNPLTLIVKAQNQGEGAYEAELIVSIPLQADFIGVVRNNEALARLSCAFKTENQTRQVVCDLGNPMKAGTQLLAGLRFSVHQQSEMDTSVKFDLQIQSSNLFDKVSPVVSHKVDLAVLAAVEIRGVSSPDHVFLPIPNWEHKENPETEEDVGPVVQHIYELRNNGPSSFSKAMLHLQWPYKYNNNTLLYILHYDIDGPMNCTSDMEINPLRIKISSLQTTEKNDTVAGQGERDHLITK
T2 sequence (P06756 891-1048 limits assumed): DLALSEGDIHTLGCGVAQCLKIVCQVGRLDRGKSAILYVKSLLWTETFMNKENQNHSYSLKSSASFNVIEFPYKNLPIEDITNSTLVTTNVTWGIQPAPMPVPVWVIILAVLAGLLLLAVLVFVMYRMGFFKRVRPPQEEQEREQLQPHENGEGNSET

[3] = biological target: Integrin alpha-5/beta-1 (Homo sapiens, UniProt P05556+P08648); experiment: (§2) Inhibition of human umbilical vein endothelial cell adhesion to fibronectin; format: functional, cell-based
Chain of Integrin alpha-5/beta-1 (P05556 21-798 limits assumed): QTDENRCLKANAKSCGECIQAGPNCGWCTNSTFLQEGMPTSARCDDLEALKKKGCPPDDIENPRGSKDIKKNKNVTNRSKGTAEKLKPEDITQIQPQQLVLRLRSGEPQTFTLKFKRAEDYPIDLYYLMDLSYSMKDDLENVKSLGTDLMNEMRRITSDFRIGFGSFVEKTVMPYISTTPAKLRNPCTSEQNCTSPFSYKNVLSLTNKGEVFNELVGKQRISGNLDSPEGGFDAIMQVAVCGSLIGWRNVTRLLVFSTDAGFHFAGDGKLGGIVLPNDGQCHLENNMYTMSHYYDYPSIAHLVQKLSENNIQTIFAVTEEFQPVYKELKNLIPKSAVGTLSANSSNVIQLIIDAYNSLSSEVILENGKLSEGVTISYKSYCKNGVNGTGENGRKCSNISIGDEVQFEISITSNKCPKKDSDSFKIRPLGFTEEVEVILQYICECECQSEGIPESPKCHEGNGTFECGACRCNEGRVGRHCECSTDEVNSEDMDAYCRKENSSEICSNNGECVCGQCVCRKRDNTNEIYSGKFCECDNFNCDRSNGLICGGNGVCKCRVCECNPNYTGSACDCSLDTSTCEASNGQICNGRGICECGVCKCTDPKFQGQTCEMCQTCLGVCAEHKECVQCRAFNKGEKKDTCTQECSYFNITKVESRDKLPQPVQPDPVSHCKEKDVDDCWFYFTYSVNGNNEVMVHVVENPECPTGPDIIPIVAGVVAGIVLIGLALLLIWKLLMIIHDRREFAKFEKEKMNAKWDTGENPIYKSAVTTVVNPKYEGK
Chain of Integrin alpha-5/beta-1 (P08648 42-894 limits assumed): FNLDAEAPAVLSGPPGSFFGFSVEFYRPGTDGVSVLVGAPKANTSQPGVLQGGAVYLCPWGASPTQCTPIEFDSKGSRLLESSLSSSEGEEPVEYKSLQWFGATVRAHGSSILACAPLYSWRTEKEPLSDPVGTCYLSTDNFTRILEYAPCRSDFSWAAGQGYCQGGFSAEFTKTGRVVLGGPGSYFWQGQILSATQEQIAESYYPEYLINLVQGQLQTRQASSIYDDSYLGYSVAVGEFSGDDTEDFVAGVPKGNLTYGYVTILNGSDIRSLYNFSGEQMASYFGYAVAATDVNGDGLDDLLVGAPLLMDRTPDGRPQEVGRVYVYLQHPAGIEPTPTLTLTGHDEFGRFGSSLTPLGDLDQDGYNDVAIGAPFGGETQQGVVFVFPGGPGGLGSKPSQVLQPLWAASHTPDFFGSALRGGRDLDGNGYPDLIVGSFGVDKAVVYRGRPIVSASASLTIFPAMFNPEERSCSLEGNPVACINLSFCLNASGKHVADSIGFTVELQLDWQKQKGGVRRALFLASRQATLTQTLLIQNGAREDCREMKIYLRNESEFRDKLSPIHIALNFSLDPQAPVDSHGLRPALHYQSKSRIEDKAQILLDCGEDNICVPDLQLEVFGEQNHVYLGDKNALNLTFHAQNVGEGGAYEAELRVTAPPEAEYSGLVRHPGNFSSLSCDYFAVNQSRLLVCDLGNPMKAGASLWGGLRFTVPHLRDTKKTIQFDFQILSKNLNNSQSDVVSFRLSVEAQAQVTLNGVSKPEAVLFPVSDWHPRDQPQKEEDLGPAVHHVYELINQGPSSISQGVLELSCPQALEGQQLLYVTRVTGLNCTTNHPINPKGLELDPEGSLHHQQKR
Chain of Integrin alpha-5/beta-1 (P08648 895-1049 limits assumed): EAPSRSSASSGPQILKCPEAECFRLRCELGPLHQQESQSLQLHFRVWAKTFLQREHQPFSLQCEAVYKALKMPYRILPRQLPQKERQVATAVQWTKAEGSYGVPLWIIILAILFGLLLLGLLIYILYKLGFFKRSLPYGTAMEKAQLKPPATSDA

[4] = biological target: T2, Integrin alpha-V/beta-3; experiment: Inhibition of human umbilical vein endothelial cell adhesion to vitronectin; format: functional, cell-based
[5] = biological target: T1, Integrin alpha-IIb/beta-3; experiment: Inhibition of platelet aggregation by change in light transmittance at 300 uM; format: functional; how it was run: as §1
[6] = as §2; format: functional, cell-based

SMILES	pIC50 [1]	pIC50 [2]	pIC50 [4]	further results
NCCCCCCOc1ccc(C[C@H](NC(=O)CCc2ccccc2)C(=O)O)cc1	5.10	–	–	–
NCCCCCCOc1ccc(C[C@H](NC(=O)OCc2ccccc2)C(=O)O)cc1	4.59	–	–	–
NC(N)=NCCC[C@H](N)C(=O)NCC(=O)N[C@@H](CC(=O)O)C(=O)N[C@@H](Cc1c[nH]c2ccccc12)C(=O)O (H-RGDW-OH)	–	4.47	4.85	pIC50 [3]: 4.57
NCCCCCCOc1ccc(CCC(=O)O)cc1	–	–	–	inhibition [5]: 12%
CC(C)(C)NCC(O)COc1ccc(C[C@H](NC(=O)OCc2ccccc2)C(=O)O)cc1 (stereo partly drawn)	–	< 3.52	< 3.52	pIC50 [6]: < 3.52
NCCCCCCCOc1ccc(C[C@H](NC(=O)OCc2ccccc2)C(=O)O)cc1	–	3.50	3.83	pIC50 [3]: < 3.35
CCCCCC(=O)N[C@@H](Cc1ccc(OCCCCC2CCNCC2)cc1)C(=O)O	7.46	–	–	–
O=C(O)[C@H](Cc1ccc(OCCCCC2CCNCC2)cc1)NS(=O)(=O)Cc1ccccc1	7.74	–	–	–
CCCCS(=O)(=O)N[C@@H](Cc1ccc(OCCCCC2CCNCC2)cc1)C(=O)O [TIROFIBAN]	–	–	4.21	–
O=C(N[C@@H](Cc1ccc(OCCCCC2CCNCC2)cc1)C(=O)O)OCc1ccccc1	6.59	3.80	4.25	pIC50 [6]: 3.52
CCCCS(=O)(=O)N[C@@H](Cc1ccc(OCCCCCCN)cc1)C(=O)O	6.11	3.48	3.82	pIC50 [3]: < 3.30
